SIAE inh: blocks human sialic acid acetylesterase; Q9HAT2; hit rate 0.69% among 370,000; AID 1053197; SIAE FP-Rh probe binding, fluorescence polarization; inhibition, % at 9.66 µM;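 active = inhibition above a cutoff: mean of compounds within the control limits plus 3 SD of those, cut at about 17% in these data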
HTRA1 inh: inhibitors of human serine peptidase HTRA1; Q92743; recombinant HTRA1, FP-rhodamine activity-based probe, fluorescence polarization; inhibition, % at 5.96 µM; hit rate 0.5% among 340,000; AID 504803; in the data active = inhibition above about 36%
ABHD4 inh: inhibits mouse alpha/beta hydrolase domain 4 | Q8VD66 | purified mABHD4, FP-Rh probe fluorescence polarization | inhibition, % at 8.92 µM | hit rate 0.54% among 370,000;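 active = inhibition exceeding the mean over every tested compound plus 3 SD, cut at about 30% in these data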
Target sequence (Q8VD66 whole entry, looked up, the tested form may be a part): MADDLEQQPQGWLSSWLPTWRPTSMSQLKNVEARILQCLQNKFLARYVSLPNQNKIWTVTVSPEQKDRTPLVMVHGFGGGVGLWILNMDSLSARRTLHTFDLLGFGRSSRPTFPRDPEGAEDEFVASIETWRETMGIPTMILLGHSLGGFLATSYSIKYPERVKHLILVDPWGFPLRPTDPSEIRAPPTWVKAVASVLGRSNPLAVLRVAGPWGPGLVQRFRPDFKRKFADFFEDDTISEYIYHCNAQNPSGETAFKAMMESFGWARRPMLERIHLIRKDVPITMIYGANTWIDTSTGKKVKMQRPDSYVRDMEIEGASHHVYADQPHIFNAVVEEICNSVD
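system = mouse ABHD4 enzyme, wild type | medium = HEPES pH 7.0, NaCl, Pluronic buffer | also added = FP-Rh probe | incubation = Enzyme–compound pre-incubation 45 min, then probe 60 min, both 25 °C | technique = fluorescence polarization, excitation 525 nm, emission 598 nm, BODIPY TMR filters | controls = S159A mutant high control, sample median low control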
RBBP9 inh: blocks human serine hydrolase RBBP9; AID 1515; inhibition, % at 7.94 µM; O75884; recombinant RBBP9, FP-Rh probe fluorescence polarization; hit rate 0.2% among 220,000;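 active = inhibition above the campaign mean of all tested compounds plus 3 SD, cut at about 14% in these data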
Target sequence (O75884 whole entry, looked up): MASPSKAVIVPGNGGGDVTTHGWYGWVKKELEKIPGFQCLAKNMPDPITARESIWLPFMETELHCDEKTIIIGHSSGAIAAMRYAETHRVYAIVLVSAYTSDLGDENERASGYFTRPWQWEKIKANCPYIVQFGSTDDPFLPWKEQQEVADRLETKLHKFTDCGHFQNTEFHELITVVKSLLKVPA
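system = RBBP9 protein | input = RBBP9 at 2.5 µM in dispensed solution, before mixing | measured by = fluorescence polarization (mP), excitation 525 nm, emission 598 nm | incubation = enzyme-compound preincubation 30 min, then probe labeling 45 min, 25 °C | buffer or medium = Tris-NaCl-Pluronic buffer, pH 8.0 | compound = single dose 7.94 µM | also added = FP-Rh probe, 375 nM dispensing solution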
ABHD4 confirm: confirmation of mouse ABHD4 inhibitors. purified mABHD4, FP-Rh probe fluorescence polarization. inhibition, % at 8.92 µM. AID 720658. hit rate 55% among 1,800. shares compounds with ABHD4 inh;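 active = mean inhibition across replicates above the hit cutoff set in the primary screen, cut at about 30% in these data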
Numbers stand for hits; ! = not confirmed by another sample. Only some compounds are listed: those with a hit (about 1.4% of all), similar ones and a draw of the others.

Results for CC1=NN(Cc2ccccc2)C(=O)C1C(c1ccccc1)C(C#N)C#N (configuration not stated) ?
SIAE inh: inactive; HTRA1 inh: inactive; ABHD4 inh: 53; RBBP9 inh: inactive; ABHD4 confirm: inactive

Results for Cc1onc(-c2ccccc2Cl)c1C(=O)NCc1ccc2c(c1)cc(C)n2C ?
SIAE inh: inactive; HTRA1 inh: inactive; ABHD4 inh: 29.8; ABHD4 confirm: inactive

Results for CCN=C1NC(CCc2ccccc2)C(C(=O)OC)=C(C)N1Cc1ccccc1C(F)(F)F (configuration not stated) ?
SIAE inh: inactive; ABHD4 inh: inactive

How did Cc1nc(C)c(-c2csc(Nc3ccc(O)c(C(=O)O)c3)n2)s1 do in these assays?
SIAE inh: inactive; HTRA1 inh: inactive; ABHD4 inh: 45.4; ABHD4 confirm: 31.1

How did CCCCSCCCNC(=O)CS(=O)Cc1nc(-c2cccc(C)c2)oc1C (configuration not stated) do in these assays?
SIAE inh: inactive; HTRA1 inh: inactive; ABHD4 inh: inactive; RBBP9 inh: inactive

Results for CCCOc1ccccc1-n1sc2c(c1=S)-c1cc(OC)cc3c1N(C(=O)C3=O)C2(C)C ?
SIAE inh: inactive; HTRA1 inh: inactive; ABHD4 inh: 34.6; RBBP9 inh: inactive; ABHD4 confirm: 60.1

How did Cc1cccc(Nc2nc(NCc3ccco3)c3ccccc3n2)c1 do in these assays?
SIAE inh: 23; HTRA1 inh: inactive; ABHD4 inh: 39; RBBP9 inh: inactive; ABHD4 confirm: 46

How did CCOc1cc(-c2cn(S(=O)(=O)c3cccc4nsnc34)nc2N)cc(OCC)c1OCC do in these assays?
SIAE inh: inactive; HTRA1 inh: inactive; ABHD4 inh: 31.4; RBBP9 inh: inactive; ABHD4 confirm: 50.6

How did COc1cc(/C=C/c2ccc3cccc(O)c3n2)c(Br)cc1O do in these assays?
SIAE inh: inactive; HTRA1 inh: inactive; ABHD4 inh: 30; ABHD4 confirm: 69

How did COc1ccc(Cl)cc1NS(=O)(=O)c1ccc2c(c1)NC(=O)CCS2 do in these assays?
SIAE inh: inactive; HTRA1 inh: inactive; ABHD4 inh: 32; ABHD4 confirm: inactive

How did CNc1nc(NCCOc2ccccc2Cl)c2sccc2n1 do in these assays?
SIAE inh: inactive; ABHD4 inh: inactive

Results for Oc1cccc2c(NC(=S)Nc3ccc(OC(F)F)cc3)cccc12 ?
SIAE inh: inactive; HTRA1 inh: inactive; ABHD4 inh: 34; RBBP9 inh: inactive; ABHD4 confirm: inactive

Results for CC1=NN(c2ccccc2)C(=O)C1=Cc1ccccc1 ?
SIAE inh: inactive; HTRA1 inh: inactive; ABHD4 inh: inactive

Results for COC(=O)C1=C(C)N(Cc2cccc(C(F)(F)F)c2)C(=NCc2ccc3c(c2)OCO3)NC1c1ccc(Cl)cc1 (configuration not stated) ?
SIAE inh: inactive; ABHD4 inh: 40; ABHD4 confirm: 82

What do the screens show for `CCCCOc1ccc2c(c1)C(=O)c1cc(O)ccc1-2`?
SIAE inh: inactive; HTRA1 inh: inactive; ABHD4 inh: 43.6; RBBP9 inh: inactive; ABHD4 confirm: 53.6

What do the screens show for `Cc1cccc(C2Nc3cccc4cccc(c34)N2)c1`?
SIAE inh: inactive; HTRA1 inh: inactive; ABHD4 inh: inactive

Results for CC1SC(=S)N(c2ccc(N(C)C)cc2)C1=O (configuration not stated) ?
SIAE inh: inactive; HTRA1 inh: inactive; ABHD4 inh: 33.3; ABHD4 confirm: inactive

What do the screens show for `O=C1C=CC(=O)N1c1ccc2ccccc2c1`?
SIAE inh: inactive; HTRA1 inh: inactive; ABHD4 inh: inactive

Results for O=[N+]([O-])c1cc2cccnc2c2ncccc12 ?
SIAE inh: inactive; ABHD4 inh: inactive; RBBP9 inh: inactive

How did O=C(O)c1cc([N+](=O)[O-])c(NCCC2=CCCCC2)c([N+](=O)[O-])c1 do in these assays?
SIAE inh: inactive; HTRA1 inh: inactive; ABHD4 inh: 54.7; RBBP9 inh: inactive; ABHD4 confirm: 65.8

How did CCOC(=O)c1c(/N=C/c2cccc([N+](=O)[O-])c2O)sc(C)c1C do in these assays?
SIAE inh: inactive; HTRA1 inh: inactive; ABHD4 inh: 33; RBBP9 inh: inactive; ABHD4 confirm: inactive

Results for CC(C)C[C@H]1COc2cccc(N3CCC[C@H]3CO)c2S(=O)(=O)N1 ?
SIAE inh: inactive; ABHD4 inh: inactive

Results for COP1(=O)CCOCC[C@H](CC(C)C)NC(=O)[C@H](CC(C)C)N1 (some centres not stated) ?
SIAE inh: inactive; ABHD4 inh: inactive

What do the screens show for `O=C(C=Cc1ccco1)c1ccc([N+](=O)[O-])cc1`?
SIAE inh: inactive; HTRA1 inh: inactive; ABHD4 inh: 37.4; ABHD4 confirm: inactive

What do the screens show for `CCC(C)Sc1ccc(-c2nc3ccc(C)cn3c2NC2CCCCC2)cc1` (configuration not stated)?
HTRA1 inh: inactive

What do the screens show for `COC(=O)[C@]12C[C@H](CC(=O)N3CCOCC3)C(=O)N(CCC3=CCCCC3)C1=C[C@H](C1CCCC1)O[C@@H]2C`?
SIAE inh: inactive; ABHD4 inh: inactive

Results for COC(=O)C1=C(C)N(Cc2ccc(C(F)(F)F)cc2)C(=NCc2ccccc2)NC1c1ccc(C(F)(F)F)cc1 (configuration not stated) ?
SIAE inh: inactive; ABHD4 inh: 31; ABHD4 confirm: 39

Results for CCC(C)Sc1cc(-c2nc3cc(C)ccn3c2NC2CCCCC2)ccc1OC (configuration not stated) ?
SIAE inh: inactive; HTRA1 inh: inactive; ABHD4 inh: 31.2; ABHD4 confirm: 67.2

What do the screens show for `CC1=NN(c2ccccc2)C(=O)/C1=C/c1c(O)n(-c2ccc(F)cc2)[nH]c1=O`?
SIAE inh: inactive; HTRA1 inh: inactive; ABHD4 inh: 37.4; RBBP9 inh: inactive; ABHD4 confirm: 47.3

Results for CCC(C)COC(c1ccccc1)(c1ccccc1)C(Oc1nc(C)cc(C)n1)C(=O)O (configuration not stated) ?
SIAE inh: inactive; HTRA1 inh: inactive; ABHD4 inh: 30.7; ABHD4 confirm: 35.4

What do the screens show for `O=C(N/N=C/c1ccncc1)c1cc2ccccc2cc1O`?
SIAE inh: inactive; HTRA1 inh: inactive; ABHD4 inh: 42.6; ABHD4 confirm: inactive

Results for CC(C)c1ccc(NC(=O)Cc2cn(C)c3ccccc23)cc1 ?
SIAE inh: inactive; HTRA1 inh: inactive; ABHD4 inh: inactive; RBBP9 inh: inactive

What do the screens show for `O=S1(=O)CC2c3ccc(F)cc3CN2CN1Cc1ccc(F)cc1` (configuration not stated)?
SIAE inh: inactive; ABHD4 inh: inactive

What do the screens show for `CC(C)(C)c1ccc(/C=C2\Oc3cc(OC(=O)N4CCOCC4)ccc3C2=O)cc1`?
SIAE inh: inactive; HTRA1 inh: inactive; ABHD4 inh: 67.3; RBBP9 inh: inactive; ABHD4 confirm: 57.1

Screening data from PubChem BioAssay.
